Source: article PMC11871924 (International Journal of Nanomedicine, 2025)

What was measured:
[1] = test system: H22 orthotopic liver tumors; experiment: Mouse orthotopic H22 hepatocellular carcinoma model; assay type: in vivo, BALB/c mice
Outline: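 Female BALB/c mice (6–8 weeks) received 106 log-phase H22 cells in matrix gel, injected into an exteriorised liver lobe via abdominal incision. At ~50 mm3 tumours, groups (n=5) received i.v. PBS (100 μL), 100 μL nanoparticles daily for 6 days, or oxaliplatin 5 mg/kg every two days ×3. Growth was imaged by IVIS after i.p. D-luciferin (200 μL, 15 mg/mL) on days 5, 10, 15. Body weight was recorded.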

[2] = test system: VX2 orthotopic liver tumors; experiment: Rabbit VX2 orthotopic liver tumor model, DSA-guided arterial infusion, PET/CT; assay type: in vivo, New Zealand White rabbits; settings: n=4, mean ± s.d.
Outline: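 New Zealand White rabbits (4 months, n=4/group) had 1 mm3 VX2 tumour blocks implanted in the left liver lobe under ultrasound, followed by i.m. penicillin for 3 days and CT sizing. DSA-guided hepatic arterial infusion delivered PBS, oxaliplatin or test nanoparticles (5 mg/kg), doses converted by body surface area. Tumour SUV was measured by PET/CT before and 7 days after infusion.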

BSA = BSA (Bos taurus, UniProt P02769); assay type: binding, bovine; settings: 2–10 μM quencher, BSA 2 μM
Outline: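 BSA (2 μM) titrated with test compound at 0, 2, 4, 6, 8, 10 μM (0–20 μM for one reagent). Site competition used phenylbutazone, ibuprofen or digitoxin (2 μM final) added before the test compound. Steady-state BSA fluorescence was measured without and with quencher. Kq, Kb and n were calculated from the quenching formulas, taking biomolecule average lifetime as 10−8 s.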

Sequence of BSA (P02769 25-607): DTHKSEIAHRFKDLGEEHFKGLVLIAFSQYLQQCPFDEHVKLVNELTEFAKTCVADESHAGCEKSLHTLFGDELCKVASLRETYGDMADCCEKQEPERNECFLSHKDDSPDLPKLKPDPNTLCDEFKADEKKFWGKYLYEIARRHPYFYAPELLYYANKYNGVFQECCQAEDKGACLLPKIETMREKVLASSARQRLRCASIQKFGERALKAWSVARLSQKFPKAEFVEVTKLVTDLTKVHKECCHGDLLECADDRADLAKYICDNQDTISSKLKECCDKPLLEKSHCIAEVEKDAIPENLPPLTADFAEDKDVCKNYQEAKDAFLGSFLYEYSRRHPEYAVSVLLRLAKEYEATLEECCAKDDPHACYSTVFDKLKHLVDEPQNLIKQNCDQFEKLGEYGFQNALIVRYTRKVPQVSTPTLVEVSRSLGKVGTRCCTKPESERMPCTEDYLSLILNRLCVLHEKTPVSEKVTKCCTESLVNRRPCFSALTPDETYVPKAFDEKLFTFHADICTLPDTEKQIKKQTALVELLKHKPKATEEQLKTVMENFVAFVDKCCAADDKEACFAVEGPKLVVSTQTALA

Row | Compound | Body weight of some mice during treatment ([1]; decrease from the initial 20 g, oxaliplatin 5 mg/kg i.v. every two days ×3) | Effect on orthotopic tumors (in vivo imaging) ([1]; mouse orthotopic H22 model, i.v., n=5) | Tumor standardized uptake value (SUV) before treatment [2] | Quenching of BSA Trp-214 fluorescence emission (BSA)
1 | O=C1[O][Pt]2([NH][C@@H]3CCCC[C@H]3[NH]2)[O]C1=O [oxaliplatin] | 13 g | effectively inhibited | 5.44±0.43 | 
2 | Ir(ppy)2-diimi dazole [Ir-diim] |  |  |  | could quench
